Converted amounts (≈) assume the structure as drawn. The source made the active and inactive calls. The calls are words filed in the database; no cut-off is given here.
Test system: Fusarium oxysporum
Assay: Antifungal activity against Fusarium oxysporum assessed as diameter of inhibition zone at 10 mg/ml after 24 hrs by cut-plug method
Format: functional
Details: not given
In short: (§1)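 Bacteria were maintained on nutrient agar and fungi on Sabouraud agar slopes. Testing used the cut-plug technique on nutrient agar, incubated at 30°C for 24 h, and inhibition zone diameters were measured in mm.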

SMILES	diameter of the inhibition zone (DIZ)
Cc1ccc(C(=O)c2cc3c(-c4cccnc4)nn(-c4ccccc4)c3[nH]c2=O)cc1	inactive
O=C(c1ccc(Cl)cc1)c1cc2c(-c3cccnc3)nn(-c3ccccc3)c2[nH]c1=O	inactive
O=C(c1cccnc1)c1cc2c(-c3cccnc3)nn(-c3ccccc3)c2[nH]c1=O	inactive
O=C(c1ccc(F)cc1)c1cc2c(-c3cccnc3)nn(-c3ccccc3)c2[nH]c1=O	inactive

Same assay, conditions: read-out: DIZ

SMILES	zone of inhibition at 10000 µg/mL [mm]
O=C(N[C@H](CO)[C@H](O)c1ccc([N+](=O)[O-])cc1)C(Cl)Cl [CHLORAMPHENICOL]	12

Test system: Enterobacter cloacae
Assay: Antimicrobial activity against Enterobacter cloaca assessed as diameter of inhibition zone at 10 mg/ml after 24 hrs by cut-plug method
Format: functional
Details: read-out: DIZ
In short: as §1

SMILES	zone of inhibition at 10000 µg/mL [mm]
Cc1ccc(C(=O)c2cc3c(-c4cccnc4)nn(-c4ccccc4)c3[nH]c2=O)cc1	12.5
O=C(c1ccc(Cl)cc1)c1cc2c(-c3cccnc3)nn(-c3ccccc3)c2[nH]c1=O	19
O=C(c1cccnc1)c1cc2c(-c3cccnc3)nn(-c3ccccc3)c2[nH]c1=O	11.5
O=C(N[C@H](CO)[C@H](O)c1ccc([N+](=O)[O-])cc1)C(Cl)Cl [CHLORAMPHENICOL]	17
O=C(c1ccc(F)cc1)c1cc2c(-c3cccnc3)nn(-c3ccccc3)c2[nH]c1=O	21

Test system: Serratia
Assay: Antimicrobial activity against Serratia assessed as diameter of inhibition zone at 10 mg/ml after 24 hrs by cut-plug method
Format: functional
Details: read-out: DIZ
In short: as §1

SMILES	zone of inhibition at 10000 µg/mL [mm]
Cc1ccc(C(=O)c2cc3c(-c4cccnc4)nn(-c4ccccc4)c3[nH]c2=O)cc1	17
O=C(c1ccc(Cl)cc1)c1cc2c(-c3cccnc3)nn(-c3ccccc3)c2[nH]c1=O	17
O=C(c1cccnc1)c1cc2c(-c3cccnc3)nn(-c3ccccc3)c2[nH]c1=O	12.5
O=C(N[C@H](CO)[C@H](O)c1ccc([N+](=O)[O-])cc1)C(Cl)Cl [CHLORAMPHENICOL]	25.8
O=C(c1ccc(F)cc1)c1cc2c(-c3cccnc3)nn(-c3ccccc3)c2[nH]c1=O	17.5

Test system: Escherichia coli
Assay: Antimicrobial activity against Escherichia coli assessed as diameter of inhibition zone at 10 mg/ml after 24 hrs by cut-plug method
Format: functional
Details: read-out: DIZ
In short: as §1

SMILES	zone of inhibition at 10000 µg/mL [mm]
Cc1ccc(C(=O)c2cc3c(-c4cccnc4)nn(-c4ccccc4)c3[nH]c2=O)cc1	17
O=C(c1ccc(Cl)cc1)c1cc2c(-c3cccnc3)nn(-c3ccccc3)c2[nH]c1=O	19
O=C(c1cccnc1)c1cc2c(-c3cccnc3)nn(-c3ccccc3)c2[nH]c1=O	10.5
O=C(N[C@H](CO)[C@H](O)c1ccc([N+](=O)[O-])cc1)C(Cl)Cl [CHLORAMPHENICOL]	18
O=C(c1ccc(F)cc1)c1cc2c(-c3cccnc3)nn(-c3ccccc3)c2[nH]c1=O	15

Test system: Radical scavenging activity
Assay: Antioxidant activity assessed as DPPH free radical scavenging activity after 30 mins by spectrophotometry
Format: functional
Details: not given
In short: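 EC50, the amount giving half-maximal scavenging, was taken from serial dilutions (5–50 μg/ml) in DMSO run against DPPH in DMSO (6 mg/50 ml stock) to a 3 ml total. Incubated 30 min in the dark at room temperature, with a DMSO control and A517 read-out. Scavenging % = [1 − (A sample/A control)] × 100.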

EC50 [µg/mL]	SMILES
80.5 (≈ 190 µM)	Clc1ccc(-c2cc3ncc4c(-c5cccnc5)nn(-c5ccccc5)c4n3n2)cc1
53.76 (≈ 134 µM)	Cc1ccc(-c2cc3ncc4c(-c5cccnc5)nn(-c5ccccc5)c4n3n2)cc1
92.85 (≈ 282 µM)	N#Cc1cc2c(-c3cccnc3)nn(-c3ccccc3)c2[nH]c1=S
54.76 (≈ 135 µM)	Cc1ccc(C(=O)c2cc3c(-c4cccnc4)nn(-c4ccccc4)c3[nH]c2=O)cc1
8.97 (≈ 21 µM)	O=C(c1ccc(Cl)cc1)c1cc2c(-c3cccnc3)nn(-c3ccccc3)c2[nH]c1=O
38.64 (≈ 98.2 µM)	O=C(c1cccnc1)c1cc2c(-c3cccnc3)nn(-c3ccccc3)c2[nH]c1=O
3.22 (≈ 18.3 µM)	O=C1O[C@H]([C@@H](O)CO)C(O)=C1O [ASCORBIC ACID]
> 100	c1ccc(-c2cc3ncc4c(-c5cccnc5)nn(-c5ccccc5)c4n3n2)cc1
> 100	N#Cc1cc2c(-c3cccnc3)nn(-c3ccccc3)c2[nH]c1=O
4.21 (≈ 10.3 µM)	O=C(c1ccc(F)cc1)c1cc2c(-c3cccnc3)nn(-c3ccccc3)c2[nH]c1=O

Test system: Radical scavenging activity
Assay: Antioxidant activity assessed as DPPH free radical scavenging activity at 50 ug after 30 mins by spectrophotometry
Format: functional
Details: not given
In short: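 Each sample (50 μg) dissolved in 1 ml DMSO; 250 μl added to 1 ml DPPH in DMSO (6 mg/50 ml), brought to 3 ml with DMSO. DMSO served as control. Vortexed, kept 30 min in the dark at room temperature, and absorbance read at 517 nm. Scavenging % = [1 − (A sample/A control)] × 100.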

SMILES	Activity
CCOC(=O)c1cc2c(-c3cccnc3)nn(-c3ccccc3)c2nc1-c1cccnc1	inactive
Clc1ccc(-c2cc3ncc4c(-c5cccnc5)nn(-c5ccccc5)c4n3n2)cc1	29.4%
Cc1ccc(-c2cc3ncc4c(-c5cccnc5)nn(-c5ccccc5)c4n3n2)cc1	39.6%
N#Cc1cc2c(-c3cccnc3)nn(-c3ccccc3)c2[nH]c1=S	17%
Cc1ccc(C(=O)c2cc3c(-c4cccnc4)nn(-c4ccccc4)c3[nH]c2=O)cc1	38.9%
O=C(c1ccc(Cl)cc1)c1cc2c(-c3cccnc3)nn(-c3ccccc3)c2[nH]c1=O	63.6%
O=C(c1cccnc1)c1cc2c(-c3cccnc3)nn(-c3ccccc3)c2[nH]c1=O	36%
O=C1O[C@H]([C@@H](O)CO)C(O)=C1O [ASCORBIC ACID]	82.8%
c1ccc(-c2cc3ncc4c(-c5cccnc5)nn(-c5ccccc5)c4n3n2)cc1	9.47%
N#Cc1cc2c(-c3cccnc3)nn(-c3ccccc3)c2[nH]c1=O	1.14%
O=C(c1ccc(F)cc1)c1cc2c(-c3cccnc3)nn(-c3ccccc3)c2[nH]c1=O	72.3%

Test system: Bacillus
Assay: Antimicrobial activity against Bacillus assessed as diameter of inhibition zone at 10 mg/ml after 24 hrs by cut-plug method
Format: functional
Details: not given
In short: as §1

SMILES	diameter of the inhibition zone (DIZ)
Cc1ccc(C(=O)c2cc3c(-c4cccnc4)nn(-c4ccccc4)c3[nH]c2=O)cc1	inactive
O=C(c1ccc(Cl)cc1)c1cc2c(-c3cccnc3)nn(-c3ccccc3)c2[nH]c1=O	inactive
O=C(c1cccnc1)c1cc2c(-c3cccnc3)nn(-c3ccccc3)c2[nH]c1=O	inactive
O=C(c1ccc(F)cc1)c1cc2c(-c3cccnc3)nn(-c3ccccc3)c2[nH]c1=O	inactive

Same assay, conditions: read-out: DIZ

SMILES	zone of inhibition at 10000 µg/mL [mm]
O=C(N[C@H](CO)[C@H](O)c1ccc([N+](=O)[O-])cc1)C(Cl)Cl [CHLORAMPHENICOL]	21

Test system: HepG2
Assay: Cytotoxicity against human HepG2 cells by SRB assay
Format: functional, cell-based
Details: not given

SMILES	IC50 [µg/mL]
CCOC(=O)c1cc2c(-c3cccnc3)nn(-c3ccccc3)c2nc1-c1cccnc1	3.75 (≈ 8.9 µM)
Clc1ccc(-c2cc3ncc4c(-c5cccnc5)nn(-c5ccccc5)c4n3n2)cc1	16.2 (≈ 38.3 µM)
Cc1ccc(-c2cc3ncc4c(-c5cccnc5)nn(-c5ccccc5)c4n3n2)cc1	12.9 (≈ 32.1 µM)
N#Cc1cc2c(-c3cccnc3)nn(-c3ccccc3)c2[nH]c1=S	3.9 (≈ 11.8 µM)
COc1cccc2c1C(=O)c1c(O)c3c(c(O)c1C2=O)C[C@@](O)(C(=O)CO)C[C@@H]3O[C@H]1C[C@H](N)[C@H](O)[C@H](C)O1 [DOXORUBICIN]	3.1 (≈ 5.7 µM)
Cc1ccc(C(=O)c2cc3c(-c4cccnc4)nn(-c4ccccc4)c3[nH]c2=O)cc1	8.85 (≈ 21.8 µM)
O=C(c1ccc(Cl)cc1)c1cc2c(-c3cccnc3)nn(-c3ccccc3)c2[nH]c1=O	9 (≈ 21.1 µM)
O=C(c1cccnc1)c1cc2c(-c3cccnc3)nn(-c3ccccc3)c2[nH]c1=O	11 (≈ 28 µM)
c1ccc(-c2cc3ncc4c(-c5cccnc5)nn(-c5ccccc5)c4n3n2)cc1	17.3 (≈ 44.5 µM)
N#Cc1cc2c(-c3cccnc3)nn(-c3ccccc3)c2[nH]c1=O	3.3 (≈ 10.5 µM)
O=C(c1ccc(F)cc1)c1cc2c(-c3cccnc3)nn(-c3ccccc3)c2[nH]c1=O	7.8 (≈ 19 µM)

Test system: MCF7
Assay: Cytotoxicity against human MCF7 cells by SRB assay
Format: functional, cell-based
Details: not given

SMILES	IC50 [µg/mL]
CCOC(=O)c1cc2c(-c3cccnc3)nn(-c3ccccc3)c2nc1-c1cccnc1	6.9 (≈ 16.4 µM)
Clc1ccc(-c2cc3ncc4c(-c5cccnc5)nn(-c5ccccc5)c4n3n2)cc1	14.7 (≈ 34.8 µM)
Cc1ccc(-c2cc3ncc4c(-c5cccnc5)nn(-c5ccccc5)c4n3n2)cc1	10.5 (≈ 26.1 µM)
N#Cc1cc2c(-c3cccnc3)nn(-c3ccccc3)c2[nH]c1=S	2.7 (≈ 8.2 µM)
Cc1ccc(C(=O)c2cc3c(-c4cccnc4)nn(-c4ccccc4)c3[nH]c2=O)cc1	9.9 (≈ 24.4 µM)
O=C(c1ccc(Cl)cc1)c1cc2c(-c3cccnc3)nn(-c3ccccc3)c2[nH]c1=O	6.45 (≈ 15.1 µM)
O=C(c1cccnc1)c1cc2c(-c3cccnc3)nn(-c3ccccc3)c2[nH]c1=O	10.1 (≈ 25.7 µM)
c1ccc(-c2cc3ncc4c(-c5cccnc5)nn(-c5ccccc5)c4n3n2)cc1	15.9 (≈ 40.9 µM)
N#Cc1cc2c(-c3cccnc3)nn(-c3ccccc3)c2[nH]c1=O	3 (≈ 9.57 µM)
O=C(c1ccc(F)cc1)c1cc2c(-c3cccnc3)nn(-c3ccccc3)c2[nH]c1=O	8.7 (≈ 21.2 µM)

Test system: Penicillium expansum
Assay: Antifungal activity against Penicillium expansum assessed as diameter of inhibition zone at 10 mg/ml after 24 hrs by cut-plug method
Format: functional
Details: not given
In short: as §1

SMILES	diameter of the inhibition zone (DIZ)
O=C(c1ccc(Cl)cc1)c1cc2c(-c3cccnc3)nn(-c3ccccc3)c2[nH]c1=O	inactive
O=C(c1cccnc1)c1cc2c(-c3cccnc3)nn(-c3ccccc3)c2[nH]c1=O	inactive
O=C(c1ccc(F)cc1)c1cc2c(-c3cccnc3)nn(-c3ccccc3)c2[nH]c1=O	inactive

Same assay, conditions: read-out: DIZ

SMILES	zone of inhibition at 10000 µg/mL [mm]
Cc1ccc(C(=O)c2cc3c(-c4cccnc4)nn(-c4ccccc4)c3[nH]c2=O)cc1	10
O=C(N[C@H](CO)[C@H](O)c1ccc([N+](=O)[O-])cc1)C(Cl)Cl [CHLORAMPHENICOL]	10
